Screens: PubChem, several laboratories
Most compounds without a hit are left out; they make up all but 4.1% or so of the library.
FLuc act counter – affects firefly luciferase, flagging false hits in luciferase stimulation screens. 200,000 tested, under 10 active. ATPlite luciferase biochemical, luminescence, 10 min; 0 = ATP-free wells, 1 = DMSO control. activation factor at 10 µM;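 active = luciferase activation factor, scaled between plate controls, of at least 2 with compound at 10 µM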
Target sequence (P08659 whole entry, looked up): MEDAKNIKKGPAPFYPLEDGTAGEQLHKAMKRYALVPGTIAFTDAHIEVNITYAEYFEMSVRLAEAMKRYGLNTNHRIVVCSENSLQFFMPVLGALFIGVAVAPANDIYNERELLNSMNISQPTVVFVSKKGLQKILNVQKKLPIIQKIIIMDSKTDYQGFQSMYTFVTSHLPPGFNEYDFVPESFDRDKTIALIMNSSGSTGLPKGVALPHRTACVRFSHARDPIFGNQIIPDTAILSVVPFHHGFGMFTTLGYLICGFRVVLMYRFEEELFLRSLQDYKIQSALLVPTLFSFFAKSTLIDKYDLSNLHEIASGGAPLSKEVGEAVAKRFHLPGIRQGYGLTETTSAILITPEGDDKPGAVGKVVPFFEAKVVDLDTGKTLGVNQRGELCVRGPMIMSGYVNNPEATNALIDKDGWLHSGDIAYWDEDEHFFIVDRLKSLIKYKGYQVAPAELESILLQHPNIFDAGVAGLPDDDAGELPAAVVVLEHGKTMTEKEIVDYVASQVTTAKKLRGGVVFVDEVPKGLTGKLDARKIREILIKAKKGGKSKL
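Assay system: Luciferase/luciferin reagent mix; Medium: PBS as buffer for the ATP substrate; Dosing: test compounds dosed from 2 mM stocks in 100% DMSO; Times: 10 min, room temperature; Signal: luminescence from luciferase reaction; Read-out: luciferase activation; Controls: No-ATP low control, compound-free enzyme-plus-ATP high control.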
NF-kB expr up – compounds increasing NF-kB expression in human neuronal cells | fold change at 12.5 µM | 190,000 tested, 1.6% active | AID 1239 | NF-kB reporter expression; active compounds read high; in the data active = fold change above about 3.3
FLuc inhib CS – inhibits firefly luciferase, flagging false hits in luciferase inhibition screens; P08659; ATPLite firefly luciferase biochemical luminescence, 10 min; inhibition, % at 10 µM; 200,000 tested, 1.5% active; AID 1006;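 active = inhibition above about 50% when tested at 10 µM, limit read from the data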
STAT1 act – increases IFN-gamma driven STAT1 reporter signal; AID 932; 200,000 tested, 2.6% active; activation (% of control), % at 5.5 µM; NIH 3T3 STAT1-luciferase reporter, luminescence; 100% = IFN-gamma alone, no compound;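 active = activation above the screen-wide mean activation plus 3 SD, cut at about 130% in these data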;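 also: raw ratio to IFN-gamma control signal so 100% means no change and 0% no light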
APP 5'UTR act – activates APP 5'UTR luciferase reporter | activation, % at 2 µM | SH-SY5Y APP 5'UTR luciferase reporter, luminescence; zero percent = DMSO vehicle wells | 190,000 tested, 1% active;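 active = activation above a set limit, based on mean plus 3 SD of controls, cut at about 140% in these data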
* = called active by the depositor; . = no result given.

SMILES | FLuc act counter | NF-kB expr up | FLuc inhib CS | STAT1 act | APP 5'UTR act
COc1ccc(-c2nnc(NC(=O)C3CCCO3)s2)cc1 (stereo not drawn) | 0.7 | 1.9 | 28 | 142* | 55
Cc1cccc(-c2nc3cc(NC(=O)C4CCCO4)ccc3o2)c1 (stereo not drawn) | 0.2 | 4.7* | 83* | 130* | 138*
O=C(Nc1cccc(-c2csc(-c3ccccc3)n2)c1)c1cccs1 | 1 | 1.1 | 4 | 116 | 5
CN(C)c1ccc2c(c1)OC(N)=C(C#N)C2c1cccc(F)c1 (stereo not drawn) | 1 | 5* | -4 | 112 | -95
N/C(=N\OC(=O)C12CC3CC(CC(C3)C1)C2)c1ccccc1 | 0.4 | 1.5 | 65* | 101 | -11
C=C(C)CNC(=S)N/N=C1\CCCCc2ccccc21 | 1 | 0.86 | -2 | 105 | -5
CCOC(=O)c1ccc(Nc2nc(=O)c3cccnc3s2)cc1 | 1 | 4.1* | 1 | 112 | 19
O=[N+]([O-])c1ccc2nc(-c3ccccc3)oc2c1 | 0.8 | 2.1 | 18 | 148* | 53
CCN(CC)c1ccc2cc(C(N)=O)c(=O)oc2c1 | 0.8 | 1.8 | 19 | 133* | 12
Fc1ccc(Nc2ccc3ccccc3n2)c(F)c1 | 0.3 | 11* | 70* | 58 | 200*
CCOc1cccc2cc(C(=O)Nc3nccs3)c(=O)oc12 | 0.5 | 1.9 | 47 | 101 | -8
O=c1[nH]ncc(N/N=C\c2cccs2)c1Cl | 1 | 1.2 | 0 | 87 | 6
CCN1C(=O)S/C(=C\c2ccc(N3CCOCC3)cc2C)C1=O | 0.6 | 1.4 | 40 | 144* | 34
O=C(N/N=C/C=C\c1ccco1)c1cccs1 | 0.9 | 2.1 | 15 | 130* | 24
COc1ccc(NC(=O)c2cc(C(C)C)on2)c(OC)c1 | 0.9 | 2.6 | 8 | 138* | 53
Cn1c(SCC(=O)Nc2cccc(S(=O)(=O)NC3=NCCCCC3)c2)nnc1-c1ccccc1 | 1 | 1.2 | -3 | 108 | 12
COC(=O)/C(=C\Nc1ccccc1N)c1ncc(C(F)(F)F)cc1Cl | 1 | 3.3* | -2 | 101 | 40
COc1cc(C2C(S(=O)(=O)c3ccccc3)CON2C)ccc1OCc1ccc(F)cc1 (stereo not drawn) | 1 | 6.6* | -5 | 98 | 35
CCOC(=O)c1ccc(COC(=O)c2ccc(-c3nnc(-c4ccccc4)o3)cc2)o1 | . | . | . | 130* | 44
CCCCN1C(=O)/C(=C/C=C2\SCCN2C)SC1=S | 0.9 | 3 | 12 | 130* | 62
O=C(CCc1ccccc1)Nc1ccc2c(c1)OCCO2 | 0.7 | 4.5* | 34 | 145* | 132
Cc1ccc(NC(=O)Nc2ncccc2C)cc1 | 0.7 | 2.5 | 26 | 149* | 56
Fc1ccccc1Cn1nnc2c(-n3ccnc3)ncnc21 | 1 | 1.3 | -4 | 101 | -2
Cn1c(SCc2ccccn2)nnc1-c1ccccc1 | 1 | 1.7 | -3 | 108 | 10
CCCNC(=O)C12CCC(C)(c3nc4cc(C)c(C)cc4nc31)C2(C)C (stereo not drawn) | 1 | 1.1 | -3 | 94 | -14
SMILES | FLuc act counter | NF-kB expr up | FLuc inhib CS | STAT1 act | APP 5'UTR act
NCCc1c(-c2ccccc2)n(-c2ccccc2)c2ccccc12 | 1 | 0.61 | -4 | 112 | 11
Clc1ncccc1-c1nnn(-c2ccccc2)n1 | 0.3 | 6.5* | 70* | 134* | 132
C/C(CCS(=O)(=O)c1ccccc1)=N/O | 1 | 1.1 | 4 | 97 | -3
Cc1cc(/C=C2/NC(=O)N(c3ccccc3)C2=O)c(C)n1C(C)C | 0.7 | 1.3 | 26 | 129* | 62
CCCCn1ccnc1C(=O)c1ccc(S(=O)(=O)N(CCOC)CCOC)cc1 | 1.1 | 1.4 | -5 | 100 | -9
Cc1oc(=O)c(NC(=O)c2ccccc2)cc1C(=O)c1ccccc1 | 0.9 | 2.4 | 6 | 111 | 55
O=C(N/N=C/c1c[nH]c2ccccc12)c1cc(-c2ccc(-c3ccccc3)cc2)n[nH]1 | 0.5 | 0.95 | 50* | 98 | 70
O=C(COC(=O)c1ccccc1[N+](=O)[O-])c1ccc(C2CCCCC2)cc1 | 0.2 | 0.42 | 80* | 84 | 36
O=C(CCSc1ccccc1)Nc1ccc(S(=O)(=O)N2CCOCC2)cc1 | 1.1 | 1 | -6 | 94 | -6
Cc1ccc2nc(SCc3ccc([N+](=O)[O-])cc3)[nH]c2c1 | 1 | 1.2 | 1 | 105 | 7
COc1ccc(/C=C\c2nc(=O)c3ccccc3o2)cc1 | 0.1 | 7.3* | 93* | 100 | 127
Cc1cc(C(=O)CSc2nnnn2C)c(C)n1-c1cccc(F)c1 | 1 | 4.8* | 2 | 131* | 111
CCOC(=O)c1cc(-c2ccc(OC(F)F)cc2)nc2c1c(=O)[nH]c(=O)n2C | 1 | 1.2 | 3 | 104 | 3
Cc1ccsc1/C=C1/SC(=O)N(CC(=O)N2CCOCC2)C1=O | 1 | 1.4 | 1 | 104 | -3
CC(=O)C1=C(O)C(=O)N(c2nccs2)C1c1ccc(F)cc1 (stereo not drawn) | 1.1 | 1.4 | -8 | 89 | -8
O=C(O/N=C1\CCCc2ccccc21)c1cccc(Cl)c1 | 0.5 | 1.2 | 50 | 104 | -9
CC(C)[C@H](NC(=O)c1ccco1)C(=O)OCC(=O)Nc1cccc(F)c1 | 1.1 | 1.2 | -6 | 99 | -15
CCCn1c(C)cc(C(=O)COC(=O)c2cc(S(=O)(=O)NCC(C)C)c(Cl)cc2Cl)c1C | 1 | 0.93 | -4 | 98 | -15
O=C(Nc1nccs1)C1Cc2ccccc2CN1S(=O)(=O)c1ccc(F)cc1 (stereo not drawn) | 0.9 | 1.6 | 6 | 123 | 155*
C/C(CC(=O)Nc1ccc(N(C)C)cc1)=N\NC(=O)c1ccccn1 | 1 | 1.2 | -3 | 140* | 115
Cc1ccc(C(=O)n2c(=S)nc3ccccn32)cc1 | 0 | 2.6 | 96* | 150* | 184*
O=C(Nc1ccc(S(=O)(=O)N2CCCC2)cc1)c1ccc(OCC2CCCO2)cc1 (stereo not drawn) | 1 | 1.1 | -2 | 92 | -14
CC(=O)Nc1ccc2c(c1)OCO2 | 1 | 1 | -4 | 98 | -4
Cc1cc(Br)ccc1OCC(=O)NNC(=O)C(=O)Nc1ccccc1 | 1 | 1.1 | 0 | 118 | 19
COc1cc(NC(=O)c2cc3sccc3n2C)cc(OC)c1 | 0.8 | 2.5 | 20 | 132* | 104
SMILES | FLuc act counter | NF-kB expr up | FLuc inhib CS | STAT1 act | APP 5'UTR act
Nc1[nH]n2c(=O)cc(-c3ccccc3)nc2c1N=Nc1ccc2c(c1)OCO2 | 0.7 | 1.6 | 30 | 98 | -11
CCC(C)NC(=O)CN1C(=O)NC2(CCc3ccccc3C2)C1=O (stereo not drawn) | 1 | 1.1 | -4 | 105 | 0
N#Cc1c(NC(=O)c2cnn3cccnc23)sc2c1CCCC2 | 0.9 | 1.1 | 15 | 117 | 78
Cc1nn(-c2ccccn2)c2c1C(c1ccccn1)C1=C(CCCC1=O)N2 (stereo not drawn) | 1 | 1.5 | -2 | 98 | -8
O=C(CSc1nc(C2CCCCC2)nc2ccccc12)N1CCCC1 | 1.1 | 1 | -6 | 93 | 13
Nc1cc(Cl)nc(N/N=C/c2c(O)ccc3ccccc23)n1 | 0.7 | 4.4* | 29 | 96 | 18
